# Results as given in PMC12766539 (Molecular pharmaceutics, 2022).
# Experiments:
# [1] = test system: 31 clinical strains of S. aureus (5 methicillin-susceptible, 26 resistant); assay: MIC against a panel of 31 clinical strains of S. aureus; format: cell-based, Staphylococcus aureus; settings: ~10^5 CFU/mL, negative control
# Outline: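 Exponential-phase bacteria were diluted to ~10⁵ CFU/mL in TSB or MHB and added to serially diluted test compound (in water). Plates were incubated at 37°C for 20 h and growth was read as absorbance at 600 nm. Water-only wells served as the untreated control and medium as the blank.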
# pUC19 plasmid = assay: DNA gel retardation experiment; format: binding; settings: two peptide concentrations (Figure S2)
# [2] = test system: S. aureus USA300 LAC infection; assay: Invertebrate wax moth infection model; format: in vivo, Galleria mellonella; settings: 64 mg/kg, 1×10^6 CFU/insect, 30 per group, 5 days
# Outline: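 Galleria mellonella larvae (~250 mg; 30 per group) were injected with test compound at 64 mg/kg in phosphate buffer 2 h before infection with S. aureus USA300 at 1×10⁶ CFU/insect. Larvae were kept at room temperature and scored live or dead daily for 5 days. Survival was compared by log-rank test.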
sequence,measurement,setting,value
RIVQRIKDFL [RI-10],inhibitory activity at 32 μM,[1],did not show any inhibitory activity
same,DNA retardation in the well,pUC19 plasmid,unable to retard DNA
same,protection of the animals from infection-caused death,[2],did not protect the animals
